Assays:
[1] = tested on: CHO; assay: Agonist activity at rat KCNQ3 A278T mutant expressed in CHO cells assessed as shift of half voltage of maximal activation at 10 uM by patch clamp method; assay type: cell-based; conditions: filed as agonist
Method in brief: (§1)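 Whole-cell patch clamp at room temperature on CHO cells (DMEM/F12, 10% FBS) transiently co-transfected with EGFP and hKCNQ1, rKCNQ2, rKCNQ3 A278T, hKCNQ4 or hKCNQ5; KCNQ2/3 at 1:1 cDNA ratio. Pipette solution 145 mM KCl, 5 mM MgATP, pH 7.3; bath 140 mM NaCl, 5 mM KCl, pH 7.4, under perfusion. V1/2 from Boltzmann fits; I/I0 is current amplitude with versus without compound; n = 4−6.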

[2] = molecular target: T1, Potassium voltage-gated channel subfamily KQT member 1 (Homo sapiens, UniProt P51787); assay: Agonist activity at human KCNQ1 channel expressed in CHO cells assessed as shift of half voltage of maximal activation at 10 uM by patch clamp method; assay type: cell-based; method in brief: as §1
T1 sequence (P51787 whole entry): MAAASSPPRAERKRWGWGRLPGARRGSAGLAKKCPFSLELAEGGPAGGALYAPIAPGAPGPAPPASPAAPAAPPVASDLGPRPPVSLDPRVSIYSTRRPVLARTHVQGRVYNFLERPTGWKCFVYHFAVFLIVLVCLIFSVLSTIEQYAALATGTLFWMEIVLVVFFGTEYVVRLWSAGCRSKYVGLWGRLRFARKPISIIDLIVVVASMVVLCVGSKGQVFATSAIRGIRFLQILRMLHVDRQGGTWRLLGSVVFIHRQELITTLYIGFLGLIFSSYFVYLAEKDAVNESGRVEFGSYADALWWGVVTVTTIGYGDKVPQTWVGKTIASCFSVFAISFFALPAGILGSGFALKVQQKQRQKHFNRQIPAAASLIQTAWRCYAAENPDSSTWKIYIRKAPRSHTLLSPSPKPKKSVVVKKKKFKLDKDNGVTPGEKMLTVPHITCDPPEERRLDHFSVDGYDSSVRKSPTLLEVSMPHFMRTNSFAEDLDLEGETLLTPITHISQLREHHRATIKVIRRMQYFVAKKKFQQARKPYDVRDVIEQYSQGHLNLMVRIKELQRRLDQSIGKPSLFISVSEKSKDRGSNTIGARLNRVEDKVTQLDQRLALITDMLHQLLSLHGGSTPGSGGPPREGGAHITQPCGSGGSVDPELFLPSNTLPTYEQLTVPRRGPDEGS

[3] = molecular target: Potassium voltage-gated channel subfamily KQT member 5 (Homo sapiens) (UniProt Q9NR82); assay: Agonist activity at human KCNQ5 channel expressed in CHO cells assessed as amplitude change of outward current at 10 uM by patch clamp method; assay type: cell-based; conditions: filed as agonist; method in brief: as §1
Sequence of Potassium voltage-gated channel subfamily KQT member 5 (Homo sapiens) (Q9NR82 whole entry): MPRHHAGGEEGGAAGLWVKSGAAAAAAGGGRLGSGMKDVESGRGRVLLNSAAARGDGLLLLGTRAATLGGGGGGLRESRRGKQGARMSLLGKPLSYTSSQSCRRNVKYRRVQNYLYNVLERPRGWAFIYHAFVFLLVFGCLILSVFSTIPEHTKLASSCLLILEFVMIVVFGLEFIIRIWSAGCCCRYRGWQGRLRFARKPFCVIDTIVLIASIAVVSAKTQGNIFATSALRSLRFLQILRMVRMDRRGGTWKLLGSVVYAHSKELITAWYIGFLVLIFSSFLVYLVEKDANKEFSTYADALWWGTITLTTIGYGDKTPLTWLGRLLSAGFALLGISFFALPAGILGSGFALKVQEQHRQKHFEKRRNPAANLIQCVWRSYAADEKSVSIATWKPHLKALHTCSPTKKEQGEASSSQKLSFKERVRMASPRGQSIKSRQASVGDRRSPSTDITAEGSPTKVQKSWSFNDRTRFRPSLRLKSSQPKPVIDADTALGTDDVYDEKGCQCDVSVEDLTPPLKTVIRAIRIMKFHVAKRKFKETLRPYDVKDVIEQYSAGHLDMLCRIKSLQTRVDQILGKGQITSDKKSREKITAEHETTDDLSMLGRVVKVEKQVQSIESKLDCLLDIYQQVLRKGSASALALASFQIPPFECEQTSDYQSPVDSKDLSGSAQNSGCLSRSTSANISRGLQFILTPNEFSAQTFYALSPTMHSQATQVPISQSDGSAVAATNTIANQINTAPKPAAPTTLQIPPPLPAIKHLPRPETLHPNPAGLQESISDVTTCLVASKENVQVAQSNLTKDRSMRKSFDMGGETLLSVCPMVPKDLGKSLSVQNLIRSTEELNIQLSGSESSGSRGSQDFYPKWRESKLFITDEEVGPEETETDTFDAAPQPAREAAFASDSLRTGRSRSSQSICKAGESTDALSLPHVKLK

[4] = molecular target: T2, Potassium voltage-gated channel subfamily KQT member 2/member 3 (Rattus norvegicus) (UniProt O88943+O88944); assay: Agonist activity at rat KCNQ2/3 channel expressed in CHO cells assessed as shift of half voltage of maximal activation at 10 uM by patch clamp method; assay type: cell-based; conditions: filed as agonist; method in brief: as §1
[5] = Tmax in Sprague-Dawley rat at 6 mg/kg, po measured upto 24 hrs by LC-MS/MS method; assay type: ADME, organism-based; conditions: in vivo
Method in brief: (§2)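 Male SD rats (180–220 g) dosed orally at 2, 6 and 20 mg/kg, handled like the mice: fasting, 5% DMSO/5% Tween 80/saline vehicle, acetonitrile extraction, LC-MS/MS of plasma. In a separate set at 6 mg/kg p.o., blood and brain were sampled together.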

[6] = tested on: Brain; assay: Anticonvulsant activity in MES induced Kunming mouse model of seizure assessed as EC50 in brain; assay type: functional, tissue-based
[7] = Ratio of AUC(0 to t) in Kunming mouse brain to plasma at 5 mg/kg, po measured upto 24 hrs by LC-MS/MS method; assay type: ADME, organism-based; conditions: brain and plasma
Method in brief: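 Male KM mice (18−24 g) fasted 12 h before and 2 h after dosing, given 5 mg/kg orally in 5% DMSO/5% Tween 80/90% normal saline (n = 3 per time point). Aortic blood taken at 0.25–24 h and whole brain collected. Acetonitrile extraction with internal standard, then LC−MS/MS. Bioavailability calculated against the 2 mg/kg i.v. arm.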

[8] = species on record: Rattus norvegicus; assay: Potency index, ratio of retigabine ED50 to test compound ED50 for anticonvulsant activity in MES induced rat model of seizure after 1 hr; assay type: functional
[9] = Volume of distribution at steady state in Kunming mouse plasma at 2 mg/kg, iv measured upto 24 hrs by LC-MS/MS method; assay type: ADME, organism-based; conditions: in vivo
Method in brief: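 Male KM mice (18–24 g), fasted 12 h before and 2 h after dosing, n = 3 per time point. Oral dose in 5% DMSO/5% Tween 80/90% saline; i.v. dose is that formulation diluted in saline with 1% Tween 80. Blood sampled 0.25–24 h after oral dosing, 0.083–24 h after i.v.; whole brain taken after oral dosing. Acetonitrile extraction with internal standard, LC-MS/MS.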

[10] = Cmax in Sprague-Dawley rat at 2 mg/kg, po measured upto 24 hrs by LC-MS/MS method; assay type: ADME, organism-based; parameters: time < 24 hrs, dose 2 mg/kg, route po; conditions: in vivo
Method in brief: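 Male SD rats (180−220 g) dosed orally at 2, 6 or 20 mg/kg in escalating fashion, handled as in the mouse study: 12 h fast, acetonitrile extraction of plasma, LC−MS/MS quantification. AUC0−t by trapezoidal method to the last measurable concentration.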

[11] = Tmax in Sprague-Dawley rat at 20 mg/kg, po measured upto 24 hrs by LC-MS/MS method; assay type: ADME, organism-based; conditions: in vivo; method in brief: as §2
[12] = AUC(0 to t) in Sprague-Dawley rat blood at 6 mg/kg, po measured upto 24 hrs by LC-MS/MS method; assay type: ADME, organism-based; parameters: time < 24 hrs, dose 6 mg/kg, route po
Method in brief: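 Separate experiment in male SD rats given 6 mg/kg orally; blood and brain concentrations measured concurrently. Samples extracted with acetonitrile (brain homogenized in 10 volumes acetonitrile and sonicated) and analysed by LC−MS/MS; AUC0−t by trapezoidal method.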

[13] = molecular target: T2, Potassium voltage-gated channel subfamily KQT member 2/member 3 (Rattus norvegicus); assay: Agonist activity at rat KCNQ2/3 channel expressed in CHO cells assessed as amplitude change of outward current at 0.1 uM by patch clamp method; assay type: cell-based; conditions: filed as agonist; method in brief: as §1
[14] = Ratio of drug concentration in Kunming mouse brain to plasma by rotarod test
[15] = Metabolic stability in mouse liver microsomes assessed as intrinsic clearance; assay type: ADME, Microsome; conditions: read-out: CLH
[16] = Half life in Sprague-Dawley rat at 2 mg/kg, po measured upto 24 hrs by LC-MS/MS method; assay type: ADME, organism-based; conditions: in vivo
Method in brief: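 Male SD rats (180−220 g) given single oral doses of 2, 6 and 20 mg/kg; handled as in the mouse PK study (fasted 12 h before and 2 h after dosing, 5% DMSO/5% Tween 80/90% saline formulation). In a separate 6 mg/kg p.o. set, blood and brain were sampled together. Plasma and brain levels by LC−MS/MS.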

Row | Structure (SMILES) | Activity [1] [mV] | Activity [2] [mV] | Activity [3] | Activity [4] [mV] | Tmax [5] [h] | EC50 [6] [µM] | Kp at 24 h [7] | Ratio ED50 [8] | Vdss [9] [L/kg] | Cmax [10] [ng/mL] | Tmax [11] [h] | AUC(0-t) at 24 h [12] [ng·h/mL] | Activity [13] | Kp [14] | CLint scaled [15] [mL/min/kg] | half-life [16] [h]
1 | CCOC(=O)Nc1ccc(NCc2ccc(F)cc2)cc1N [EZOGABINE] | -46.8 | -8.03 | 3.04 | -34.3 |  |  |  |  |  |  |  |  |  |  |  | 
2 | C#CCN(Cc1ccc(F)cc1)c1cc(C)c(NC(=O)OC)c(C)c1 |  |  |  |  | 0.67 | 0.07 | 2.23 | 2 | 2.89 | 88.2 | 3.67 | 533 | 2.77 | 1.9 | 438 | 1.72

— ChEMBL document CHEMBL5149984, “Discovery of HN37 as a Potent and Chemically Stable Antiepileptic Drug Candidate” (J Med Chem, 2021)
